Screens (PubChem BioAssay)
This excerpt belongs to a sample that is enriched for hits.
GASC1 inh: inhibitors of GASC-1 (KDM4C) histone demethylase, primary screen, biochemical, single concentration HTS. AID 720574, 2013. Lysine-specific demethylase 4C (Homo sapiens), Q9H3R0. inhibition, % at 12.5 µM. GST-KDM4C 2-372, H3K9me3 peptide, LANCE TR-FRET. 96,000 tested, 0.15% active;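 active = mean replicate inhibition above about 25%, with at least 55% of replicates also reaching it, limit read from the data, passing the limit was not always enough; inconclusive = only one of those two conditions met; inactive = neither condition met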
Target sequence (Q9H3R0 2-372 limits assumed): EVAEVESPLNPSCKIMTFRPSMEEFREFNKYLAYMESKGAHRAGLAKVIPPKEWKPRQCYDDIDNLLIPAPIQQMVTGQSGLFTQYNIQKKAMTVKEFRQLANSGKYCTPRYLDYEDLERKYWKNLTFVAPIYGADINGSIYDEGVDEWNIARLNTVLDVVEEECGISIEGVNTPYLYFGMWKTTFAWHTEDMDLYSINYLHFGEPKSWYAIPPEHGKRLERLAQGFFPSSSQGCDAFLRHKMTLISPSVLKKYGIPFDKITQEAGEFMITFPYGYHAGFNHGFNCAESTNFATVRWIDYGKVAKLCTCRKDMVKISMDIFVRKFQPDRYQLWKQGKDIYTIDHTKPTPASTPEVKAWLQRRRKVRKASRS
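System: N-terminal GST-fused human GASC-1 (KDM4C) fragment, residues 2-372; amount: enzyme final amount 10 nM; incubation: reaction 30 min RT, detection step 1 h RT; medium: HEPES buffer, pH 7.5, plus ascorbate; technique: LANCE TR-FRET, Eu antibody, ULight-streptavidin, EDTA, ex 340 nm, em 618/671 nm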
T cruzi growth-1: T. cruzi intracellular proliferation inhibitors, primary screen, cell-based, beta-gal Tulahuen parasites, NIH3T3 host, luminescence; inhibition, % at 8.34 µM; T. cruzi beta-gal in NIH3T3, GalScreen luminescence, 90 h; 77,000 tested, 5.9% active; AID 624255, 2012;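 active = mean inhibition above about 93%, with at least 55% of replicates each passing it, limit read from the data, passing the limit was not always enough; inconclusive = only one of those two conditions holds; inactive = neither condition holds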
IDH1 R132H inh: inhibitors of IDH1 R132H reductase, primary screen, biochemical, plate reader, single point. inhibition, % at 10 µM. 70,000 tested, 0.18% active. diaphorase/resazurin fluorescence, 60 min. AID 624101, 2012; in the data active = inhibition above about 34%; inconclusive = no clear call, values can overlap the other calls; inactive = below about 11%;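 also: 0% = DMSO and 100% = no enzyme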
Target sequence (O75874 whole entry R132H): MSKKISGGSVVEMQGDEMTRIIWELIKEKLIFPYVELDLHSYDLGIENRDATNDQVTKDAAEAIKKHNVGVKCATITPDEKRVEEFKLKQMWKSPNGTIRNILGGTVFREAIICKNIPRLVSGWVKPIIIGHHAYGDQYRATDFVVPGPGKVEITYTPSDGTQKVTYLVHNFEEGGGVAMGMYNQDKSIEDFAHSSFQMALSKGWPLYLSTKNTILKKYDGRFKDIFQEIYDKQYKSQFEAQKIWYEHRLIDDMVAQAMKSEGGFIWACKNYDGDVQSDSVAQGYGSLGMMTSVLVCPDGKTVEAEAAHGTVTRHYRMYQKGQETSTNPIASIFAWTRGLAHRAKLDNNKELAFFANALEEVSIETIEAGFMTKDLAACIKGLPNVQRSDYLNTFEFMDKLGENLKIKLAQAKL
T cruzi growth-2: T. cruzi intracellular proliferation inhibitors, confirmation, cell-based, NIH3T3 host, beta-gal parasite, luminescence, cherry-pick; T. cruzi beta-gal in NIH3T3, GalScreen luminescence, 90 h; inhibition, % at 8.35 µM; 5,600 tested, 72% active; shares compounds with T cruzi growth-1;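 active = mean replicate inhibition above about 95% and at least 55% of replicates individually reaching it, limit read from the data; inconclusive = only one of the two criteria is met; inactive = neither criterion is met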
T cruzi growth-3: inhibitors of intracellular T. cruzi replication, confirmation, NIH3T3 host cells, beta-gal parasites, cherry-pick, set 2. shares compounds with T cruzi growth-1. T. cruzi beta-gal in NIH3T3, GalScreen luminescence, 90 h. inhibition, % at 2.09 µM. 5,600 tested, 21% active. AID 651740, 2012;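 active = mean inhibition above about 95%, with at least 55% of replicates also reaching it, limit read from the data; inconclusive = meets just one of the two conditions; inactive = meets neither condition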;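 also: plate controls were neutral control median for no effect and positive control median for full effect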
3T3 cytotox: cytotoxicity in mouse NIH/3T3 fibroblasts, confirmation, cytotoxicity control for T. cruzi proliferation inhibitor project, cell-based, cherry-pick, single point. shares compounds with T cruzi growth-1. NIH/3T3 viability, CellTiter-Glo ATP luminescence, 90 h. cytotoxicity (signal decrease), % at 8.35 µM. 5,600 tested, 14% active. AID 651742, 2012;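 active = mean signal decrease across replicates above about 35% based on untreated-well scatter, with enough replicates individually passing, limit read from the data; inconclusive = no rule stated though some were filed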;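 also: 0% = median of neutral control wells and 100% = median of positive control wells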
NIH3T3 tox 2: NIH/3T3 fibroblast cytotoxicity, confirmation, cytotoxicity control, cell-based, cherry-pick, single point, set 2; shares compounds with T cruzi growth-1; NIH/3T3 viability, CellTiter-Glo ATP luminescence, 90 h; inhibition, % at 24.9 µM; 5,600 tested, 56% active; AID 651744, 2012;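 active = mean loss of cell viability signal at or above a set limit, and enough replicates individually reaching it; inconclusive = meets only the mean limit or only the replicate share; inactive = meets neither condition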;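 also: 0% = median of neutral control wells and 100% = median of positive control wells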
Starred values were filed as active, the others as inactive; ? = inconclusive; . = not tested or not shown.

SMILES | GASC1 inh | T cruzi growth-1 | IDH1 R132H inh | T cruzi growth-2 | T cruzi growth-3 | 3T3 cytotox | NIH3T3 tox 2
C[C@H](NC(=O)[C@H]1[C@H](CO)[C@H]2Cn3c(cccc3=O)[C@@H]1N2Cc1ccncc1)c1ccccc1 | -2.2 | 20.6 | . | . | . | . | .
Nc1cc(=O)[nH]c(SCC(=O)Nc2ccc(F)cc2)n1 | . | . | 0.0 | . | . | . | .
C/C=C/c1ccc2c(c1)O[C@H](CN(C)C(=O)Nc1ccc(C(F)(F)F)cc1)[C@H](C)CN([C@@H](C)CO)S2(=O)=O | -0.9 | ? | 0.0 | 98.9* | 61.9 | 45.9* | 68.8*
CN(C)CC#Cc1ccc([C@H]2[C@@H](CO)N(C(=O)C3CC3)[C@H]2C#N)cc1 | -0.3 | 19.9 | . | . | . | . | .
Cc1cc(C)c(C#N)c(SCC(O)CS(=O)c2ccc(C(C)(C)C)cc2)n1 (stereo unspecified) | . | . | 0.6 | . | . | . | .
O=C(C[C@H]1CC[C@@H]2[C@H](COC[C@@H](O)CN2S(=O)(=O)c2ccc(F)cc2)O1)NCCN1CCCCC1 | 1.3 | 114.5* | . | 16.4 | -28.1 | -9.8 | -19.4
O=C(C[C@@H]1CC[C@@H]2[C@H](COC[C@@H](O)CN2C(=O)Nc2cc(Cl)cc(Cl)c2)O1)NCC1CCCCC1 | 1.3 | 82.2 | . | . | . | . | .
COc1cc2c(cc1-c1coc3c4c(ccc3c1=O)OC(C)(C)C=C4)OCO2 | . | . | 0.8 | . | . | . | .
Cc1ccccc1-c1ccc([C@H]2[C@@H](CO)N3CCCCN(C(=O)NC4CCCC4)C[C@H]23)cc1 | -0.2 | 115.1* | . | 107.8* | 99.2* | 19.9 | 105.8*
COCC(=O)N(C)C[C@H]1[C@H](c2ccc(-c3cccnc3)cc2)[C@@H](CO)N1C(C)=O | 0.3 | 90.6 | . | . | . | . | .
COc1ccccc1NC(=O)C1CCCN(S(=O)(=O)c2cc(Cl)ccc2Cl)C1 (stereo unspecified) | . | . | 0.1 | . | . | . | .
CN(C)CCCNC(=O)C[C@@H]1CC[C@H]2[C@@H](COC[C@H](O)CN2Cc2cccc(Cl)c2)O1 | 3.3 | 62.0 | . | . | . | . | .
COc1ccc(Cl)cc1NC(=O)CN(c1c(C)cccc1C)S(C)(=O)=O | . | . | -0.1 | . | . | . | .
COC(=O)c1c(NC(=O)CCN2C(=O)c3ccccc3C2=O)sc(C)c1-c1ccccc1 | . | . | 0.2 | . | . | . | .
O=C(C[C@H]1CC[C@H]2[C@@H](COC[C@H](O)CN2C(=O)Nc2ccc(Cl)c(Cl)c2)O1)NCc1ccc(Cl)cc1 | 2.4 | ? | . | 92.6 | 24.2 | 15.7 | 102.3*
CCC(=O)N1CCCCN2[C@H](CO)[C@H](c3ccc(-c4cccnc4)cc3)[C@H]2C1 | 0.5 | 114.0* | . | 37.3 | 24.4 | -3.3 | 9.3
C[C@H](CO)N1C[C@H](C)[C@@H](CN(C)Cc2cccc(F)c2)Oc2ncc(C#CCN(C)C)cc2C1=O | 3.3 | -75.3 | -0.4 | . | . | . | .
C[C@H](CO)N1C[C@H](C)[C@H](CN(C)C(=O)C2CCCCC2)OCCCC[C@H](C)Oc2ccc(N(C)C)cc2C1=O | 3.3 | 99.9* | -7.6 | 53.2 | 19.6 | 5.5 | -18.7
CC=Cc1ccc2n(c1=O)C[C@H]1[C@H](CO)[C@@H](C(=O)NCCC)[C@@H]2N1C(=O)C1CC1 (mixture of isomers) | 0.0 | 111.9* | . | 99.0* | 8.6 | 14.1 | 20.0
CC(C)(C)NC(=O)Cn1cc(C(=O)c2ccco2)c2ccccc21 | . | . | 0.1 | . | . | . | .
COc1ccc(S(=O)(=O)N(C)C[C@H]2Oc3ccc(NC(=O)Nc4ccc(C(F)(F)F)cc4)cc3C(=O)N([C@@H](C)CO)C[C@H]2C)cc1 | -4.0 | ? | 0.3 | 99.4* | 60.4 | 44.8* | 80.9*
O=C(C[C@@H]1CC[C@@H]2[C@H](COC[C@H](O)CN2Cc2ccccc2)O1)N[C@@H]1CCN(Cc2ccccc2)C1 | 2.3 | 76.8 | . | . | . | . | .
O=C(c1ccc(F)cc1)N1CCCCN2[C@H](CO)[C@@H](c3ccc(/C=C/c4ccccc4)cc3)[C@@H]2C1 | -1.2 | 71.8 | . | . | . | . | .
CCCN(C)C[C@H]1Oc2cc(C#CC3CCCC3)ccc2S(=O)(=O)N([C@@H](C)CO)C[C@H]1C | 5.1 | 86.2 | -0.1 | . | . | . | .
C[C@@H]1CN([C@@H](C)CO)S(=O)(=O)c2ccc(-c3cccc(F)c3)cc2O[C@@H]1CN(C)C(=O)c1cccc(F)c1 | 0.9 | 51.3 | 0.3 | . | . | . | .
SMILES | GASC1 inh | T cruzi growth-1 | IDH1 R132H inh | T cruzi growth-2 | T cruzi growth-3 | 3T3 cytotox | NIH3T3 tox 2
CN(C)C(=O)c1ccc(-c2ccc([C@H]3[C@H](CO)N4CCCCN(C(=O)C5CCCC5)C[C@@H]34)cc2)cc1 | . | 79.5 | . | . | . | . | .
N#C[C@H]1[C@H](c2ccc(C#Cc3ccc(F)cc3)cc2)[C@H](CO)N1C(=O)C1CCCC1 | 0.1 | 103.8* | . | 100.5* | 71.0 | -7.7 | 81.7*
C[C@@H]1CCCCO[C@H](CN(C)Cc2ccc(C(F)(F)F)cc2)[C@H](C)CN([C@H](C)CO)C(=O)c2cc(NC(=O)Nc3ccc4c(c3)OCO4)ccc2O1 | -0.3 | 90.4 | -0.8 | . | . | . | .
COCC(=O)N1[C@H](CO)[C@@H](c2ccc(C#CCC3CCCC3)cc2)[C@@H]1C#N | -0.8 | 59.6 | . | . | . | . | .
CCc1ccc(OCC(=O)Nc2sc3c(c2C(N)=O)CCCC3)c(Br)c1 | . | . | 0.3 | . | . | . | .
C[C@@H]1CCCCO[C@@H](CN(C)C(=O)Nc2ccc(C(F)(F)F)cc2)[C@H](C)CN([C@@H](C)CO)C(=O)c2cc(NC(=O)Cc3ccccc3)ccc2O1 | 1.3 | 121.8* | . | 108.2* | 92.6 | 26.3 | 43.2*
C[C@@H]1CN([C@@H](C)CO)C(=O)c2cc(NC(=O)Cc3ccccc3)ccc2O[C@@H](C)CCCCO[C@@H]1CN(C)C(=O)Nc1cccc2ccccc12 | -2.2 | 0.6 | 4.4 | . | . | . | .
COCC#Cc1ccc2c(c1)O[C@H](CN(C)S(=O)(=O)c1ccc(OC)cc1)[C@@H](C)CN([C@H](C)CO)S2(=O)=O | -1.7 | . | 3.5 | . | . | . | .
O=C(c1ccccc1)N1CC[C@@H]2[C@H]1c1cc(-c3ccccc3F)ccc1N[C@@H]2CO | 8.2 | 109.9* | . | 99.8* | 83.1 | 20.8 | 30.4*
Cc1ccc(S(=O)(=O)N(C)C[C@H]2OCCCC[C@H](C)Oc3ccc(NC(=O)NC4CCCCC4)cc3C(=O)N([C@@H](C)CO)C[C@H]2C)cc1 | -0.5 | 24.9 | . | . | . | . | .
O=C(c1cccc(F)c1)N1CCCCN2[C@@H](CO)[C@H](c3ccc(-c4ccncc4)cc3)[C@@H]2C1 | 1.1 | 109.2* | . | 101.4* | 89.3 | 11.0 | 46.5*
C[C@@H]1CN([C@H](C)CO)C(=O)Cc2cc(NC(=O)Cc3cn(C)c4ccccc34)ccc2O[C@H]1CN(C)S(C)(=O)=O | 1.6 | -39.1 | -29.8 | . | . | . | .
Cc1cccc(NC(=O)CSc2nnc(-c3ccc(N)cc3)n2C)c1 | . | . | 0.0 | . | . | . | .
